Shown are actives, neighbours in structure and some others; about 2.1% of the full set was active somewhere.
HTR2A ag – activates the mouse 5-HT2A serotonin receptor | CHO-K1 mHTR2A beta-arrestin complementation, luminescence; percent of 30 µM serotonin response | P35363 | 360,000 compounds, 0.66% hits | activation, % at 7.6 µM;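 active = activation above a run cutoff, the mean activation of all tested compounds plus 3 SD, cut at about 14% in these data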;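 also: 0% = plate median of compound wells and 100% = 30 µM serotonin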
Target sequence (P35363 whole entry, looked up): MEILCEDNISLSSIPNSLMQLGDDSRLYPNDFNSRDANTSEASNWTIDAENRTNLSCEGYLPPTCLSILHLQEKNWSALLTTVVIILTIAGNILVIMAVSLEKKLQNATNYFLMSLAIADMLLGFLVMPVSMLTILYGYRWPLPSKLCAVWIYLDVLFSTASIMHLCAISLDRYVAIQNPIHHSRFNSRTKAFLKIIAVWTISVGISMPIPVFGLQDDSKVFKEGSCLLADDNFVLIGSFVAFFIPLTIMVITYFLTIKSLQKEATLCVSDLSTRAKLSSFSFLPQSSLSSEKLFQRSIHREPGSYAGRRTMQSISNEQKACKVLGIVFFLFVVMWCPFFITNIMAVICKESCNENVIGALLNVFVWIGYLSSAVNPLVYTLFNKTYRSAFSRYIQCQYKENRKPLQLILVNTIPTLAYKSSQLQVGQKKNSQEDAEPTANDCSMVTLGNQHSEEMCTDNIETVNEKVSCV
APJ agonist – APJ receptor agonism; P35414; activation, % at 20 µM; AID 2520; CHO-K1 APJ PathHunter beta-arrestin, luminescence; 0% DMSO wells, 100% apelin; 330,000 compounds, 0.11% hits;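 active = activation more than six SD over the plate average, tested at 20 µM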;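 also: 0% = DMSO alone and 100% = apelin-13 at 10 nM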
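Incubation: overnight seeding, 90 min compound at 25 °C, 1 h detection; test system: PathHunter CHO-K1 APJ (AGTRL-1) beta-arrestin reporter cells; amount: 1000 cells/well; doses: one dose, 20 µM compound, 1% DMSO; measured by: beta-gal luminescence; measure: agonist-driven arrestin binding to APJ; benchmarks: negative DMSO alone, positive Apelin-13 at 10 nM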
CCR6 antagonist – antagonists of human CCR6 receptor | P51684 | CHO-K1 CCR6 PathHunter beta-arrestin, luminescence, CCL20-stimulated | inhibition, % at 20 µM | 340,000 compounds, 0.49% hits | AID 493098;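 active = compounds whose inhibition of the agonist-driven luminescence signal at 20 µM reaches about 50%, limit read from the data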;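 also: cells stimulated with CCL20 at 14 nM final; plate controls were DMSO with CCL20 for no effect and DMSO without agonist for full effect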
CXCR6 block – CXCR6 (human) receptor inhibition; O00574; CHO-K1 PathHunter CXCR6 beta-arrestin, luminescence; inhibition, % at 20 µM; 360,000 compounds, 0.36% hits; AID 602244; in the data active = inhibition above about 34%, passing the limit was not always enough;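 also: antagonist mode with CXCL16 agonist at 10 nM final; 0% = 10 nM CXCL16 with DMSO and 100% = unstimulated wells without agonist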
EBI2 antag – EBI2 (human) antagonism; EBI2 beta-arrestin recruitment, luminescence, 7a,25-OHC stimulated; inhibition, % at 5 µM; 360,000 compounds, 0.81% hits; AID 651636; in the data active = inhibition above about 38%;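 also: enzyme fragment complementation signal reports receptor beta-arrestin coupling in cells; 0% = agonist plus DMSO wells and 100% = wells without agonist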
APJ antag – blocks the human apelin receptor APJ | AID 2521 | 330,000 compounds, 0.32% hits | CHO-K1 APJ beta-arrestin complementation, luminescence | inhibition, % at 20 µM | P35414;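 active = inhibition above about 40% at 20 µM, limit read from the data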;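 also: cells challenged with 10 nM apelin-13 agonist together with compound; plate controls were apelin-13 plus DMSO wells for no effect and DMSO wells lacking apelin-13 for full effect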
APJ antag conf – confirmation of human APJ apelin receptor antagonists; shares compounds with APJ antag; APJ beta-arrestin recruitment, luminescence, antagonist mode; inhibition, % at 20 µM; 950 compounds, 66% hits; in the data active = inhibition above about 50%
The depositor's hits bear a star; . = no result shown.

SMILES	HTR2A ag	APJ agonist	CCR6 antagonist	CXCR6 block	EBI2 antag	APJ antag	APJ antag conf
O=C(NC1CC1)c1ccc2c(Cl)c3c(nc2c1)CCCC3	6	0	11	-5	0	-1	.
O=c1[nH]c(Cc2ccccc2Cl)nc2ccccc12	2	0	-1	0	-1	9	.
CC(C)(C)c1cc(CCC(=O)NNC(=O)c2ccco2)cc(C(C)(C)C)c1O	-1	3	1	-6	7	-3	.
c1ccc(-c2nc(-c3ccco3)cs2)nc1	3	-11	16	11	-4	53*	27
Cc1ccc(N2C(=O)C(Cc3ccc(O)cc3)NC2=S)cc1C (stereo not drawn)	-1	1	-44	8	1	67*	42
COc1ccc(C(=O)Nc2ccc3c(c2)nc(CN2CCCC2)n3C)cc1	-2	3	3	4	1	11	.
Cc1ccc(-c2csc3nc(C)n(-n4c(C)ccc4C)c(=O)c23)o1	-1	-1	18	26	19	48*	10
O=C(CN1C(=O)NC2(CCCCC2)C1=O)N1CCN(c2ncccn2)CC1	2	-1	6	0	-11	5	.
O=C(CN1C(=O)NC(Cc2c[nH]c3ccccc23)C1=O)Nc1ccc(F)cc1F (stereo not drawn)	6	-6	0	-4	16	-3	.
COc1ccc2cc(-c3[nH]ncc3CN3CCCN(c4ccccc4)CC3)ccc2c1	-1	-3	-12	1	33	-13	.
Cc1ccc(C)c(NCC(=O)NNC(=S)Nc2ccccc2)c1	2	-5	16	-5	-2	3	.
O=C(CN1C(=O)C2C3C=CC(C3)C2C1=O)OCC(=O)c1ccc(Cl)cc1 (stereo not drawn)	1	9	13	3	4	3	.
O=C(O)c1ccc(Nc2ccc([N+](=O)[O-])c3nonc23)cc1	-6	-9	59*	34	10	42*	76*
CC([NH2+][O-])C(C)(C)NO (stereo not drawn)	1	-5	51*	30	6	47*	33
Cc1cc(SCC(=O)OCC(=O)N(CCC#N)c2ccccc2)nc2ccccc12	2	-3	15	1	-6	-38	.
CCCOc1ccc(C(F)(F)F)cc1NC(=O)C1CC(=O)N(Cc2ccco2)C1 (stereo not drawn)	-1	-3	9	6	17	3	.
COc1cccc(NC(=S)N/N=C2\CC3CCC2(C)C3(C)C)c1 (stereo not drawn)	-5	-7	55*	40	22	41*	79*
Cc1ccc(NNC(=O)c2cc(C(C)(C)C)nn2Cc2ccccc2)cc1	-1	-11	35	19	16	41*	103*
O=C(c1ccco1)C(O)c1ccco1 (stereo not drawn)	-10	-13	58*	34	-11	52*	98*
O=c1[nH]c(CSc2ccccn2)nc2c1oc1ccccc12	1	-1	4	-1	-4	5	.
CCOC(=O)[C@]12CCC=C1N(Cc1ccco1)C(=O)[C@H](CC(=O)NCCc1ccccc1OC)C2	1	.	.	0	-6	.	.
O=[N+]([O-])c1ccccc1N/N=C/c1c[nH]c2ccccc12	-8	-11	41	23	28	44*	104*
CCOC(=O)C1=C(c2ccccc2)N=c2s/c(=C\c3ccc(O)cc3)c(=O)n2C1c1cccs1 (stereo not drawn)	-1	-8	53*	18	2	42*	102*
CCOC(=O)C1=C(C)N=c2s/c(=C/c3ccco3)c(=O)n2C1c1cccc(OC)c1 (stereo not drawn)	.	-3	37	.	.	-19	.
CC(=O)Nc1cc(C(=O)OCC(=O)c2ccc(Cl)cc2Cl)ccc1C	-3	-7	12	6	1	52*	25
SMILES	HTR2A ag	APJ agonist	CCR6 antagonist	CXCR6 block	EBI2 antag	APJ antag	APJ antag conf
O=C(Nc1nc(-c2ccccc2)cs1)C1CCCN(S(=O)(=O)c2cccc([N+](=O)[O-])c2)C1 (stereo not drawn)	-5	-1	5	-15	1	-12	.
Cn1c(=O)c2c(nc(N3CCNCC3)n2Cc2cccc3ccccc23)n(C)c1=O	-2	-17	62*	47*	35	57*	99*
CC1CCCCN1C(=O)CSc1nc2cc3c(cc2c(=O)n1Cc1ccc2c(c1)OCO2)OCO3 (stereo not drawn)	-1	-1	3	10	19	55*	57*
CC(=O)c1cccc(NC(=O)c2ccccc2N(Cc2ccccc2)S(C)(=O)=O)c1	-4	-3	14	3	3	-12	.
COC(=O)c1[nH]c(=O)c2ccccc2c1OCc1ccccc1	-5	2	6	6	-1	8	.
CCOc1ccc(NC(=O)c2ccc(S(=O)(=O)N(C)C)cc2)cc1	-3	0	12	-1	7	6	.
CC(NC(=S)NC1CCC(C(C)(C)C)CC1)c1ccccc1 (stereo not drawn)	-4	1	15	15	-2	18	.
Cc1ccc(NC(=O)CN2C(=O)N/C(=C/c3ccc(C)o3)C2=O)cc1	2	-4	-7	30	5	42*	28
Cc1ccc(C(=O)COC(=O)c2ccncc2)cc1[N+](=O)[O-]	-1	-6	39	8	-6	46*	70*
Cc1noc(C)c1C(=O)NNc1ccc(C(C)C)cc1	-1	-20	27	-3	4	47*	102*
Cc1ccc(C(=O)CNc2cc(C)ccc2C)cc1	1	-16	73*	32	21	43*	118*
COc1ccc(OC)c(NC(=O)C2(C)CCN2Cc2ccccc2Cl)c1 (stereo not drawn)	0	.	.	3	15	.	.
CCOC(=O)c1cc(CC)sc1NC(=O)CN1CCN(C(=O)c2ccco2)CC1	0	-1	12	7	2	-12	.
COC(=O)C1=C(C)N(Cc2ccccc2)C(=NCC(C)C)N[C@H]1c1cccc(F)c1	0	-4	8	2	9	48*	84*
COc1ccc(NC(=S)NC(NC(=O)c2cccc3ccccc23)C(Cl)(Cl)Cl)c([N+](=O)[O-])c1 (stereo not drawn)	-5	-7	41	26	13	10	.
Cn1c(=O)cc(SCC(=O)Nc2ccc3c(c2)OCO3)c2ccccc21	7	6	12	-6	-3	45*	-26
COc1ccc(-c2cc3c(nn2)-c2ccccc2C3=O)cc1	0	-10	17	19	51*	40*	143*
O=S(=O)(NC1CCCCC1)c1ccc(N2CCOCC2)nc1	3	1	-2	-2	-12	-9	.

Screening results from PubChem.
